From ChEMBL document CHEMBL1932940, “Xanthohumol induces apoptosis in human malignant glioblastoma cells by increasing reactive oxygen species and activating MAPK pathways” (J Nat Prod, 2011)
Calls of active or inactive are those of the source.

Assays:
U-87 MG [1] = test: Induction of cell cycle arrest in human U87MG cells assessed as accumulation at G2/M phase at 1 to 20 uM after 48 hrs by flow cytometric analysis; assay type: functional, cell-based; settings: U-87MG ATCC
In short: (§1)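 2 × 10^5 cells per dish exposed 48 h (1−20 μM per legend); harvested, fixed in cold 70% ethanol at −20 °C, stained with propidium iodide plus RNase A (100 U/mL) 30 min at room temperature; percentage in G1, S, G2/M by flow cytometry. Three experiments in triplicate.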

[2] = Cytotoxicity against normal human astrocytes assessed as decrease in cell viability after 48 hrs by MTT assay; assay type: cell-based; settings: astrocyte
In short: (§2)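 Cells (T98G, U87-MG, NHA; 3 × 10^4 per well) plated, next day exposed to serial dilutions (1−50 μM) for 48 h at 37 °C, 5% CO2. MTT (5 mg/mL) added for 3 h; crystals solubilized in 50% DMF/20% SDS pH 4.5; OD at 620 nm. Viability = % of DMSO (0.1% final) controls. Means ± SEM, three experiments in triplicate.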

T98G [3] = test: Anticancer activity against human T98G cells assessed as decrease in cell viability at 50 uM after 48 hrs by MTT assay; assay type: functional; in short: as §2
U-87 MG [4] = test: Induction of cell cycle arrest in human U87MG cells assessed as accumulation at S phase at 1 to 20 uM after 48 hrs by flow cytometric analysis; assay type: functional, cell-based; settings: U-87MG ATCC; in short: as §1
T98G [5] = test: Induction of cell cycle arrest in human T98G cells assessed as accumulation at S phase at 1 to 20 uM after 48 hrs by flow cytometric analysis; assay type: functional, cell-based; in short: as §1
U-87 MG [6] = test: Induction of apoptosis in human U87MG cells at 1 to 50 uM after 48 hrs by propidium iodide staining based flow cytometric analysis; assay type: functional, cell-based; settings: U-87MG ATCC
In short: (§3)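 Cells treated 1−50 μM for 24 or 48 h, washed in PBS, resuspended in 0.1% sodium citrate, 0.1% Triton X-100, 50 μg/mL propidium iodide, 30 min at 4 °C in dark. Nuclei analyzed by flow cytometry, DNA on log scale, debris gated out; percent hypodiploid (sub-G1) nuclei reported. Three experiments in triplicate.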

T98G [7] = test: Induction of cell cycle arrest in human T98G cells assessed as accumulation at G0/G1 phase at 1 to 20 uM after 48 hrs by flow cytometric analysis; assay type: functional, cell-based; in short: as §1
U-87 MG [8] = test: Induction of cell cycle arrest in human U87MG cells assessed as accumulation at G0/G1 phase at 1 to 20 uM after 48 hrs by flow cytometric analysis; assay type: functional, cell-based; settings: U-87MG ATCC; in short: as §1
T98G [9] = test: Induction of cell cycle arrest in human T98G cells assessed as accumulation at G2/M phase at 1 to 20 uM after 48 hrs by flow cytometric analysis; assay type: functional, cell-based; in short: as §1
T98G [10] = test: Induction of apoptosis in human T98G cells at 1 to 50 uM after 48 hrs by propidium iodide staining based flow cytometric analysis; assay type: functional, cell-based; in short: as §3
U-87MG ATCC = test: Anticancer activity against human U87MG cells assessed as decrease in cell viability at 50 uM after 48 hrs by MTT assay; assay type: functional, cell-based; in short: as §2

Measured: Activity

CC(C)=CCC1C(=O)C(C(=O)CC(C)C)=C(O)C(O)(CC=C(C)C)C1=O (stereo unspecified) [HUMULONE]
Non-toxic: [2]
inactive: all other assays above
